High-throughput results as filed in PubChem BioAssay.
Platelet DG rel = inhibitors of platelet dense granule secretion, primary screen, cell-based, MLPCN, human platelets; inhibition, %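 (compounds screened at 7.5 µM in platelet-rich plasma)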; 0.22% of 300,000 active; human platelet-rich plasma, SFLLRN dense granule ATP release, luminescence;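 active = mean replicate score, as percent of positive control, at or above 50; inconclusive = mean below 50 but at least one replicate at or above 50; inactive = mean and every replicate below 50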
SENP8 block-1 = human SENP8 protease inhibitors, primary screen, biochemical, fluorescence, Nedd8 protein substrate, uHTS | Sentrin-specific protease 8 (Homo sapiens), Q96LD8 | 0.64% of 360,000 active | recombinant SENP8 | inhibition, % at 20 µM | AID 602440, 2012; in the data active = inhibition mostly above about 40%, no sharp cut-off; inactive = mostly below about 27%
Target sequence (Q96LD8 whole entry, looked up): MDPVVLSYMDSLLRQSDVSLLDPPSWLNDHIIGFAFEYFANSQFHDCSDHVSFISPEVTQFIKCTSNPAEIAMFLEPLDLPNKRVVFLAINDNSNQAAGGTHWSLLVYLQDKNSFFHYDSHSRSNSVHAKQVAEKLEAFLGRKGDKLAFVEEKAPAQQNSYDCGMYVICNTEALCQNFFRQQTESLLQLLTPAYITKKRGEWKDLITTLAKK
SENP6 inh = SENP6 protease inhibitors, primary screen, biochemical, luminescence, uHTS | Recombinant SENP6 catalytic domain, aminoluciferin luminescence | inhibition, % at 10 µM | Sentrin-specific protease 6 (Homo sapiens), Q9GZR1 | 1.8% of 330,000 active | AID 2599, 2010;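 active = inhibition above about 50% at the single tested dose, limit read from the data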;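 note: plate controls were DMSO wells with enzyme for no effect and DMSO wells lacking enzyme for full effect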
SENP7 inh = SENP7 protease inhibitors, primary screen, biochemical, luminescence, uHTS. Sentrin-specific protease 7 (Homo sapiens), Q9BQF6. recombinant SENP7, Z-RLRGG-aminoluciferin luminescence, 40 min. inhibition, % at 5 µM. 1.5% of 330,000 active. AID 434973, 2010;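 active = inhibition above about 50% at the single test dose, limit read from the data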;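 note: plate controls were DMSO with enzyme for no effect and no enzyme buffer wells for full effect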
SENP8 block-2 = SENP8 protease inhibitors, primary screen, biochemical, luminescence; inhibition, % at 10 µM; Sentrin-specific protease 8 (Homo sapiens), Q96LD8; 1.2% of 330,000 active; purified SENP8, Z-RLRGG-aminoluciferin cleavage; in the data active = inhibition above about 50%
SENP1 inh = human SENP1 catalytic domain inhibitors, primary screen, biochemical, FRET, uHTS; Sentrin-specific protease 1 (Homo sapiens), Q9P0U3; recombinant SENP1 catalytic domain, CyPet-SUMO1-YPet FRET cleavage; inhibition, % at 10 µM; 0.21% of 360,000 active; AID 624204, 2012;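 active = inhibition at least 30% at 10 µM, raw YFP signal under a set limit, fluorescence ratio 0.5 to 1.5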;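 note: 0% = enzyme with DMSO and 100% = no enzyme wells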
Target sequence (Q9P0U3 419-644 limits assumed): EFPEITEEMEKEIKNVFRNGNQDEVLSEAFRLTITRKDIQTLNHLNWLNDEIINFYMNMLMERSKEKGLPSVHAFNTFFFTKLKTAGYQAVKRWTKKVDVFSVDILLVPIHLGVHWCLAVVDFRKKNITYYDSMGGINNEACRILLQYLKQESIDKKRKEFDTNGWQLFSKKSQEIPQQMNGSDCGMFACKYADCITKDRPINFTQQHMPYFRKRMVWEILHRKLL
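Assay system – human recombinant His6-tagged SENP1 catalytic domain enzyme · Input – SENP1 enzyme, 20 pM final · Buffer or medium – Tris pH 8 buffer plus EDTA, NaCl, BME, BSA, NP40, catalase · Schedule – 50 min reaction at room temperature · Technique – FRET read of cyan and yellow fluorescence · Control set – no-enzyme wells low, DMSO-plus-enzyme wells high control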
SENP8 conf = SENP8 protease inhibitors, retest, confirmation, biochemical, luminescence, single concentration; Recombinant SENP8, Z-RLRGG-aminoluciferin luminescence, 60 min; shares compounds with SENP7 inh; 40% of 6,200 active; inhibition, % at 12.5 µM; AID 488912, 2010;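 active = mean inhibition across replicates above about 50%, limit read from the data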
SENP6 conf = SENP6 protease inhibitors, confirmation, biochemical, luminescence, single concentration; shares compounds with SENP7 inh; recombinant SENP6, Z-RLRGG-aminoluciferin luminescence; inhibition, % at 12.5 µM; 58% of 6,200 active
SENP7 conf = SENP7 protease inhibitors, retest, confirmation, biochemical, luminescence, single concentration; recombinant SENP7, Z-RLRGG-aminoluciferin luminescence, 40 min; inhibition, % at 12.5 µM; 69% of 6,200 active; shares compounds with SENP7 inh
Casp3 SENP sel = caspase-3 protease inhibitors, confirmation, selectivity assay for SENP inhibitor project, biochemical, single concentration; shares compounds with SENP7 inh; purified caspase-3, Z-DEVD-aminoluciferin luminescence, 60 min; inhibition, % at 12.5 µM; 60% of 6,200 active;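 active = mean inhibition above about 50%, limit read from the data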;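 note: plate controls were enzyme with DMSO for no effect and wells without caspase-3 for full effect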
Luc interf = counter-screen for SENP inhibitors: luminescence interference. 39% of 6,200 active. inhibition, % at 12.5 µM. Pre-incubated SENP8/Z-RLRGG-aminoluciferin, luciferase luminescence interference. shares compounds with SENP7 inh;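 active = mean inhibition above about 50% when retested at one dose, limit read from the data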;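 note: plate controls were DMSO wells with completed reaction for no effect and substrate without enzyme for full effect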
An asterisk follows results filed as active; i = inactive; ? = inconclusive; · = no result shown. Sampled rows, rich in hits. Any-hit rate of the full collection: about 2.6%.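 Rule for the calls, unless noted: active = mean inhibition above about 50% in the one-dose retest (limit read from the data); inactive = the rest.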

SMILES	Platelet DG rel	SENP8 block-1	SENP6 inh	SENP7 inh	SENP8 block-2	SENP1 inh	SENP8 conf	SENP6 conf	SENP7 conf	Casp3 SENP sel	Luc interf
C/C(=N\Nc1ccc(S(=O)(=O)Nc2ccc(Cl)cc2)cc1[N+](=O)[O-])c1ccc(N2CCOCC2)cc1	5	31	-6	8	-2	3	·	·	·	·	·
C/C(=N\NC(=O)c1ccc(Br)cc1)c1ccccc1	16	20	70*	36	38	0	24	55*	36	48	21
COCCn1c(C)cc(C2=NNC(=NC3CC3)SC2)c1C	82*	5	75*	7	82*	0	95*	96*	101*	98*	68*
O=C(O)c1cccc(NC(=O)c2cccc(NC(=O)C3CCCO3)c2)c1 (stereo not drawn)	-2	14	63*	-15	55*	0	74*	72*	90*	69*	54*
O=C(/C=C/Nc1ccc(Br)cc1F)c1ccco1	65*	-410	95*	98*	96*	-114	-2	93*	100*	86*	28
O=C(c1cc(-c2ccccc2)on1)N1CCCCCC1	-6	9	5	5	-2	0	·	·	·	·	·
CCCCc1c(C)c(C#N)c2[nH]c3ccccc3n2c1=O	-24	-413	14	32	22	-2	·	·	·	·	·
CCOc1ccccc1N(CC(=O)Nc1ccccc1Br)S(=O)(=O)c1ccccc1	·	2	·	·	·	-1	·	·	·	·	·
Cc1ccc(/C=N/Nc2ccc(C(=O)O)cc2)o1	33	-4	92*	71*	78*	0	65*	58*	91*	85*	82*
Cc1nnc(NC(=O)c2cc3ccccc3o2)s1	0	-14	-2	2	-5	1	·	·	·	·	·
O=C(CCCN1C(=O)/C(=C/c2ccccc2)SC1=S)Nc1ccc(C(=O)O)c(O)c1	4	18	79*	20	73*	2	73*	72*	84*	32	76*
Cc1ccc(C(=O)OCC(=O)c2ccc(Cl)s2)s1	2	25	54*	24	30	1	52*	46	80*	40	28
O=c1[nH]c(=O)c2[nH]c(=S)n(-c3ccccc3)c2[nH]1	·	8	·	·	·	1	·	·	·	·	·
O=c1[nH]cc(S(=O)(=O)Nc2ccc3c(c2)OCO3)c(=O)[nH]1	-9	14	-11	4	-6	3	·	·	·	·	·
COC(=O)c1ccccc1NC(=O)Nc1cccs1	-3	-42	-5	-7	-8	-1	·	·	·	·	·
O=C(Nc1cccc(F)c1)Nc1ccc2c(c1)OCO2	11	0	93*	96*	85*	1	84*	86*	99*	86*	80*
Cc1sc2nc(-c3ccccc3)oc(=O)c2c1C	1	2	47	91*	76*	-9	62*	63*	64*	69*	34
O=c1cc(-c2ccccc2)oc2ccc(Cl)cc12	·	20	·	·	·	-1	·	·	·	·	·
Cc1nc(N/N=C\c2ccc3c(c2)OCO3)sc1C	-3	-68	50*	3	-1	-5	37	44	75*	21	36
COc1ccccc1Oc1ccc(N/C=C/C(=O)c2ccco2)cc1	8	-197	85*	57*	55*	-23	88*	89*	100*	81*	76*
COc1ccc(C(=O)Nc2ccc3ccccc3c2)cc1	39	6	88*	96*	86*	2	5	84*	100*	80*	32
CCc1ccccc1NC(=O)C1CCN(S(=O)(=O)c2ccc3c(c2)N(C(C)=O)CCO3)CC1	-7	11	15	-3	6	1	·	·	·	·	·
COc1cccc(C(=O)/C=C/Nc2cccc(O)c2)c1	68*	-78	96*	100*	95*	-57	99*	100*	103*	98*	98*
CCOc1ccc(/C=C/C(=O)CCC(=O)O)cc1	-5	6	70*	63*	41	0	66*	53*	84*	0	72*
O=C(NNS(=O)(=O)c1ccccc1)c1ccc([N+](=O)[O-])cc1	7	14	-3	68*	-10	2	8	9	11	4	-3
SMILES	Platelet DG rel	SENP8 block-1	SENP6 inh	SENP7 inh	SENP8 block-2	SENP1 inh	SENP8 conf	SENP6 conf	SENP7 conf	Casp3 SENP sel	Luc interf
Cc1ccc(C(=O)OCC(=O)Nc2sc3c(c2C#N)CCC3)cc1	-31	8	-17	-13	-15	-10	·	·	·	·	·
COc1ccc(-c2nn(CCC#N)cc2C(=O)Nc2cccc(C(=O)O)c2)cc1[N+](=O)[O-]	3	14	-22	0	2	1	·	·	·	·	·
CC(=O)c1sc(NC(=O)c2ccc(Cl)cc2)nc1C	13	-27	0	72*	37	-4	17	18	7	25	9
COc1ccc(Cn2c(O)c(C=Nc3ccccc3)c3ccccc3c2=O)cc1	2	28	36	20	-1	-53	·	·	·	·	·
CN1CCc2nc(SCc3ccc(Cl)cc3)c(C#N)c(-c3cccs3)c2C1	1	·	76*	38	69*	·	-4	2	11	4	2
CC(=O)Nc1cccc(NC(=S)Nc2cccc3ccccc23)c1	0	-467	45	22	24	-22	·	·	·	·	·
